Data set [1] in a line: Cytotoxicity against MDBK cells assessed as reduction in cell viability after 72 hrs by MTT assay. In kind it is cell-based, Bos taurus. Conditions: cattle. In a few lines: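 MDBK cells seeded at 6 × 10^5 cells/mL in MEM-E with L-glutamine, 1 mM sodium pyruvate, kanamycin and 10% horse serum. Mock-infected cultures held with serial compound dilutions at 37 °C, 5% CO2. MTT viability read after 72 h. 50% cytotoxic concentration from linear regression as % of untreated controls. Three independent determinations.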
A general note: Tetrazolium dyes change colour on reduction, which living cells bring about.

Data set [2] relates to Vesicular stomatitis virus. Description: Antiviral activity against VSV Indiana ATCC VR-158 infected in african green monkey Vero-76 cells after 2 days by plaque reduction assay. Type of data set: functional, organism-based. To be noted: Indiana ATCC VR-158, Vero 76, 48 h.
In another data set the test system is Vaccinia virus. Nature of the data set: Antiviral activity against VV Elstree ATCC VR-1549 infected in african green monkey Vero-76 cells after 3 days by plaque reduction assay. To be noted: Orthopoxvirus vaccinia, Elstree ATCC VR-1549, Vero 76, 72 h. Type of data set: functional, organism-based. Background: In a plaque reduction assay, fewer plaques than in the control indicate reduced infectivity or spread.

Data set [3] deals with Human poliovirus 1 strain Sabin. Description: Antiviral activity against Human poliovirus 1 strain Sabin 1 virus infected in african green monkey Vero-76 cells after 2 days by plaque reduction assay. In kind it is functional, organism-based. Conditions: Enterovirus C, 1, Vero 76, 48 h.
Data set [4] in a line: Selectivity index, ratio of CC50 for MDBK cells to EC50 for BVDV infected in MDBK cells.
The subject of a further data set is Coxsackievirus B5. Nature of the data set: Antiviral activity against CVB-5 virus Faulkner ATCC VR-185 infected in african green monkey Vero-76 cells after 3 days by plaque reduction assay. Conditions: Enterovirus B, Faulkner ATCC VR-185, Vero 76, 72 h. In kind it is functional, organism-based.
Data set [5] in a line: Cytotoxicity against BHK21 cells assessed as reduction in cell viability after 72 hrs by MTT assay. Type of data set: cell-based, Mesocricetus auratus, BHK-21. To be noted: hamster. Summed up:
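BHK cells seeded at 1 × 10^6 cells/mL in MEM-E with L-glutamine, 1 mM sodium pyruvate, kanamycin and 10% FBS. Mock-infected cells exposed to serial dilutions of compound at 37 °C, 5% CO2, run in parallel with the antiviral assays. Viability by MTT at 72 h. CC50 by linear regression vs untreated controls. Mean of three independent determinations.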

The subject of data set [6] is Human immunodeficiency virus 1. Nature of the data set: Antiviral activity against HIV-1 3B infected in human MT4 cells assessed as protection against virus-induced cytopathic effect after 4 days by MTT assay. Type of data set: functional, organism-based. To be noted: Human immunodeficiency virus 1, 3B, MT4, 96 h. In a few lines:
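MT-4 cells (1 × 10^4/well in RPMI) with or without serial compound dilutions, infected with HIV-1 at 100 CCID50 (m.o.i. 0.01). After 4 days at 37 °C, protection from cytopathogenicity read by MTT. EC50 by linear regression versus untreated controls; mean of three independent determinations.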
On the technique in general: Damage to the host cells serves as the signal in cytopathic effect assays.

The subject of data set [7] is Respiratory syncytial virus. Nature of the data set: Antiviral activity against RSVA2 ATCC VR-1540 infected in african green monkey Vero-76 cells after 5 days by plaque reduction assay. In kind it is functional, organism-based. Conditions: human respiratory syncytial virus, A2 ATCC VR-1540, Vero 76, 120 h.
Data set [8] deals with Bovine viral diarrhea virus 1. Description: Antiviral activity against BVDV NADL ATCC VR-534 infected in MDBK cells assessed as protection against virus-induced cytopathic effect after 3 or 4 days by MTT assay. Type of data set: functional, organism-based. Conditions: Bovine viral diarrhea virus isolates and strains, NADL ATCC VR-534, MDBK. In a few lines:
(§1)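 BHK-21 (YFV, Reo-1) or MDBK (BVDV) cells seeded at 5 × 10^4 or 3 × 10^4 cells/well and grown overnight to confluence. Monolayers infected at m.o.i. 0.01 in maintenance medium (MEM-Earle, 0.5% inactivated FBS). Serial compound dilutions added 2 h after infection; 37 °C for 3-4 days. Viability read by MTT. EC50 by linear regression versus untreated controls; mean of three determinations.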

Data set [9] can be described thus: Selectivity index, ratio of CC50 for human GS4.1 cells to EC50 for Hepatitis C virus genotype 1b replicon infected in human GS4.1 cells. To be noted: read-out: Ratio CC50/EC50. Type of data set: toxicity, cell-based. In a few lines: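 Replicon GS4.1 cells 7.5 × 10^3/well with twofold dilutions (top 75 µM), 72 h at 37 °C. Replication measured by NS4A ELISA (anti-NS4A A-236, peroxidase conjugate, phenylenediamine, A492), with EC50 by four-parameter sigmoidal fit. CC50 from CellTiter 96 AQueous One in the same cells. Index taken as CC50/EC50.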

The nature of data set [10]: Cytotoxicity against human MT4 cells assessed as reduction in cell proliferation after 96 hrs by MTT assay. In kind it is cell-based. In a few lines: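 MT-4 cells in exponential growth seeded at 1 × 10^5 cells/mL in RPMI-1640 with 10% FBS and penicillin/streptomycin. Cultured with serial compound dilutions at 37 °C, 5% CO2. MTT viability after 96 h. CC50 by linear regression against untreated controls. Mean of three independent determinations.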

Data set [11] in a line: Cytotoxicity against african green monkey Vero 76 cells assessed as reduction in cell viability after 48 to 96 hrs by MTT assay. In kind it is cell-based. Conditions: chlorocebus sabaeus. Summed up: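 Vero-76 cells plated at 4 × 10^5 cells/mL in D-MEM with L-glutamine, kanamycin and 10% FBS. Incubated with serial dilutions of test compounds at 37 °C, 5% CO2 for 48-96 h. Viability by MTT. CC50 by linear regression relative to untreated cells. Mean of three independent runs.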

The subject of a further data set is Yellow fever virus. Description: Antiviral activity against YFV 17-D vaccine (Stamaril Pasteur J07B01) infected in BHK21 cells assessed as protection against virus-induced cytopathic effect after 3 or 4 days by MTT assay. Type of data set: functional, organism-based. Conditions: BHK-21. In a few lines:
as §1

For data set [12], the system named is Mammalian orthoreovirus 1. Description: Antiviral activity against Reovirus 1 ATCC VR- 214 infected in BHK21 cells assessed as protection against virus-induced cytopathic effect after 3 or 4 days by MTT assay. In kind it is functional, cell-based. To be noted: Mammalian orthoreovirus 1, ATCC VR- 214, BHK-21. Summed up: as §1
For the next data set, the system named is Hepatitis C virus. Nature of the data set: Antiviral activity against Hepatitis C virus genotype 1b replicon infected in human GS4.1 cells assessed as protection against virus-induced cytopathic effect after […] by ELISA. In kind it is functional, organism-based, Hepacivirus hominis. In a few lines:
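Huh-7 cells carrying the genotype 1b replicon (GS4.1) seeded at 7.5 × 10^3 cells/well in twofold serial compound dilutions (top 75 µM). Replicon-free Huh-7 served as negative control. 72 h at 37 °C. Fixed in acetone-methanol; NS4A ELISA with mouse monoclonal A-236, peroxidase anti-mouse IgG and phenylenediamine; absorbance at 492 nm. EC50 by four-parameter sigmoidal regression of % inhibition.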

For another data set, the system named is Human alphaherpesvirus 1. Nature of the data set: Antiviral activity against HSV-1 KOS ATCC VR- 1493 infected in african green monkey Vero-76 cells after 3 days by plaque reduction assay. Type of data set: functional, organism-based. To be noted: Human alphaherpesvirus 1, KOS ATCC VR1493, Vero 76, 72 h.
Data set [13] in a line: Cytotoxicity against human GS4.1 cells assessed as reduction in cell viability after 72 hrs by Cell Titer 96 aqueous one solution cell proliferation assay. Type of data set: cell-based. In a few lines:
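GS4.1 cells (Huh-7 carrying an HCV genotype 1b replicon, grown with 0.5 mg/mL G418) seeded at 7.5 × 10^3 cells/well with twofold serial dilutions, top 75 µM. Incubated 72 h at 37 °C, 5% CO2. Viability by CellTiter 96 AQueous One. CC50 from % cytotoxicity vs concentration.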

A short description of data set [14]: Inhibition of BVDV RNA-dependent RNA polymerase pre-incubated for preincubated for 30 mins before GTP addition and measured after 120 mins by fluorescence based microplate reader assay. On the set-up: species or system Bovine viral diarrhea virus 1. Summed up:
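His-tagged BVDV NS5BΔ24 (C-terminal 24 residues deleted) from E. coli, Ni-NTA purified, 500 ng/reaction. Assay uses poly(rC) 10 µg/mL template, oligo(rG)12 0.1 µg/mL primer and 80 µM GTP. Buffer is 20 mM Tris pH 7.0, 5 mM MgCl2, 25 mM NaCl, 1 mM DTT, 5% DMSO. Threefold compound dilutions, 30 min RT preincubation, 120 min at 37 °C, EDTA stop. Product read by PicoGreen fluorescence (ex 480/em 520), as % residual activity.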

The values below come from ChEMBL document CHEMBL3734708, “Synthesis, cytotoxicity and antiviral evaluation of new series of imidazo[4,5-g]quinoline and pyrido[2,3-g]quinoxalinone derivatives” (Eur J Med Chem, 2015).

A word on the CC50: it is the concentration at which the toxic effect on the cells reaches its halfway point. Usually EC50 stands for the concentration at which the effect is half-maximal. Regarding `O=c1[nH]c2cc3cccnc3c(Cl)c2nc1-c1ccccc1`, the CC50 at 72 h in data set [1] and in data set [5] was greater than 100 µM throughout. Also, the EC50 in data set [2] was greater than 100 µM; in the data set with Vaccinia virus, greater than 100 µM; in data set [3], greater than 100 µM; in the data set with Coxsackievirus B5 it was greater than 100 µM; in data set [6], greater than 61 µM; in data set [7], greater than 100 µM. The concentration giving a half-maximal response (EC50) in [8] is 5 µM; in the data set on Yellow fever virus, greater than 100 µM; in data set [12], greater than 100 µM; in the data set with Hepatitis C virus it was greater than 11 µM; in the data set on Human alphaherpesvirus 1, greater than 100 µM. Also, in [4], the “Ratio CC50/EC50” value was greater than 20. Further, the selectivity ratio in [9] was determined as 1. Moreover, the CC50 at 96 h in [10] worked out at 61 µM. The CC50 in data set [11] was greater than 100 µM.
For `O=c1[nH]c2cc3cccnc3c(Cl)c2nc1-c1cccs1`, the CC50 at 72 h in data set [1] is greater than 100 µM; in data set [5] it was greater than 100 µM; in [13] it was 21 µM. Moreover, the EC50 (in [2]; in the data set with Vaccinia virus; in data set [3]; in the data set on Coxsackievirus B5; in [6]; in data set [7]) was greater than 100 µM throughout. The EC50 was 6 µM in data set [8]; greater than 100 µM in the data set on Yellow fever virus; greater than 100 µM in data set [12]; 7.5 µM in the data set on Hepatitis C virus; greater than 100 µM in the data set with Human alphaherpesvirus 1. The “Ratio CC50/EC50” value in [4] is reported as greater than 16. In data set [9], the selectivity ratio turned out to be 3. Moreover, the CC50 at 96 h in data set [10] is greater than 100 µM. Also, in data set [11], the CC50 is greater than 100 µM.
As usually defined, the IC50 is the concentration that gives 50% inhibition. `COc1nc2cc3cccnc3c(Cl)c2nc1-c1cccs1`: the CC50 at 72 h in data set [1] and in data set [5] was greater than 100 µM each time. The EC50 (in data set [2]; in the data set with Vaccinia virus; in data set [3]; with Coxsackievirus B5; in [6]; in [7]) was greater than 100 µM each time. In addition, the EC50 in data set [8] is 1.3 µM; in the data set with Yellow fever virus, greater than 100 µM; in [12], greater than 100 µM; in the data set with Human alphaherpesvirus 1, greater than 100 µM. This compound also showed a 50% inhibitory concentration (IC50) in data set [14] of 0.64 µM. The CC50 at 96 h in [10] was greater than 100 µM. Also, in data set [11], the cytotoxic concentration (CC50) was greater than 100 µM.
For the compound `N#CCn1c(=O)c(-c2ccccc2)nc2c(Cl)c3ncccc3cc21`, the CC50 at 72 h in data set [1] and in data set [5] was greater than 100 µM throughout. The concentration for a half-maximal effect (EC50) was greater than 90 µM in data set [2]; greater than 90 µM in the data set with Vaccinia virus; greater than 90 µM in data set [3]; greater than 90 µM in the data set on Coxsackievirus B5; greater than 100 µM in data set [6]; greater than 90 µM in [7]. In addition, the EC50 in data set [8] was greater than 100 µM; with Yellow fever virus, greater than 100 µM; in [12], greater than 100 µM; in the data set with Human alphaherpesvirus 1, greater than 90 µM. In [10], the CC50 at 96 h was greater than 100 µM. The CC50 in data set [11] worked out at 90 µM.
`O=[N+]([O-])c1ccc(COc2nc3cc4cccnc4c(Cl)c3nc2-c2ccccc2)cc1`: the cytotoxic concentration (CC50) at 72 h in [1] and in data set [5] was greater than 100 µM each time. In addition, the EC50 (in data set [2]; with Vaccinia virus; in data set [3]; with Coxsackievirus B5; in [6]; in [7]) was greater than 100 µM throughout. Moreover, the EC50 (in data set [8]; in the data set on Yellow fever virus; in [12]; in the data set on Human alphaherpesvirus 1) was greater than 100 µM throughout. For the same compound, the CC50 at 96 h in [10] was greater than 100 µM. Further, in data set [11], the 50% cytotoxic concentration (CC50) was greater than 100 µM.
Regarding `O=c1[nH]c2cc3cccnc3c(Cl)c2nc1Cc1ccccc1`, the CC50 at 72 h in [1] and in [5] was greater than 100 µM in each case. For the same compound, the concentration for a half-maximal effect (EC50) in data set [2] is greater than 88 µM; in the data set with Vaccinia virus, greater than 88 µM; in [3], greater than 88 µM; in the data set on Coxsackievirus B5, greater than 88 µM; in data set [6], greater than 15 µM; in data set [7], greater than 88 µM. Besides, the EC50 in data set [8] was 2.6 µM; in the data set on Yellow fever virus, greater than 100 µM; in [12], greater than 100 µM; in the data set with Hepatitis C virus it was greater than 65 µM; with Human alphaherpesvirus 1, greater than 88 µM. Besides, the “Ratio CC50/EC50” value in [4] is listed as greater than 34. Further, the selectivity ratio in data set [9] worked out at 1. For the same compound, the CC50 in data set [11] worked out at 88 µM.
